The results in this text go back to ChEMBL document CHEMBL4229410, “Facile construction of fused benzimidazole-isoquinolinones that induce cell-cycle arrest and apoptosis in colorectal cancer cells” (Bioorg Med Chem, 2018).

Each structure is given as a SMILES string. Calls of active or inactive are those of the source. No cut-off for these calls is given here. Some results are limits rather than exact numbers.

Assay [1] concerns HT-29. Briefly: Induction of apoptosis in human HT-29 cells assessed as necrotic cells at 25 uM after 48 hrs by Annexin-V-FITC/propidium iodide staining based flow cytometry (reference value: 1.6%). It counts as functional. Background: In flow cytometry, cells or beads pass a laser one at a time.
In assay [2] the target is Atypical kinase COQ8A, mitochondrial (Homo sapiens, UniProt Q8NI60). Briefly: Binding affinity to full length human ADCK3 (M280 to Q647 residues) expressed in bacterial expression system by KINOMEscan assay.
The target in assay [3] is Inhibitor of nuclear factor kappa-B kinase subunit beta (Homo sapiens) (UniProt O14920). Briefly: Inhibition of full length human IKKbeta (M1 to S756 residues) expressed in mammalian expression system assessed as residual activity at 5 uM by KINOMEscan assay relative to control.
Assay [4] has as its target Glycogen synthase kinase-3 beta (Homo sapiens, UniProt P49841). Briefly: Inhibition of full length human GSK3B (M1 to T433 residues) expressed in mammalian expression system assessed as residual activity at 5 uM by KINOMEscan assay relative to control.
In assay [5] the test system is HT-29. Briefly: Induction of apoptosis in human HT-29 cells assessed as live cells at 75 uM after 48 hrs by Annexin-V-FITC/propidium iodide staining based flow cytometry (reference value: 93.2%). It counts as functional.
Assay [6] deals with SW-620. Briefly: Inhibition of colony formation in human SW620 cells assessed as reduction in number of colonies at 25 to 75 uM treated for 48 hrs followed by compound washout and measured after 14 hrs by crystal violet staining based assay. The assay is classed as functional, cell-based.
The target in assay [7] is Tyrosine-protein kinase ABL1 (Homo sapiens, UniProt P00519). Briefly: Binding affinity to human phosphorylated ABL1 (S229 to K512 residues) expressed in mammalian expression system by KINOMEscan assay.
Assay [8] concerns the target T1, Proto-oncogene tyrosine-protein kinase Src (Homo sapiens, UniProt P12931). Briefly: Inhibition of human SRC (L240 to L536 residues) expressed in bacterial expression system assessed as residual activity at 5 uM by KINOMEscan assay relative to control.
In assay [9] the target is NUAK family SNF1-like kinase 2 (Homo sapiens, UniProt Q9H093). As to the kind of experiment: Binding affinity to human SNARK (P22 to A333 residues) expressed in mammalian expression system by KINOMEscan assay.
In assay [10] the target is Epidermal growth factor receptor (Homo sapiens, UniProt P00533). As to the kind of experiment: Binding affinity to partial length human EGFR (R669 to V1011 residues) expressed in bacterial expression system by KINOMEscan assay.
For assay [11], the target named is T1, Proto-oncogene tyrosine-protein kinase Src. As to the kind of experiment: Binding affinity to human SRC (L240 to L536 residues) expressed in bacterial expression system by KINOMEscan assay.
Assay [12] has as its system Mast/stem cell growth factor receptor Kit (Homo sapiens), P10721 [V559D,T670I]. Briefly: Inhibition of human KIT (I571 to D952 residues) V559D/T670I double mutant expressed in bacterial expression system assessed as residual activity at 5 uM by KINOMEscan assay relative to control.
The target of assay [13] is Mast/stem cell growth factor receptor Kit (Homo sapiens, UniProt P10721, T670I/V559D). As to the kind of experiment: Binding affinity to human KIT (I571 to D952 residues) V559D/T670I double mutant expressed in bacterial expression system by KINOMEscan assay.
Assay [14] addresses Receptor-type tyrosine-protein kinase FLT3 (Homo sapiens, UniProt P36888). As to the kind of experiment: Binding affinity to human FLT3 (V592 to Y969 residues) expressed in bacterial expression system by KINOMEscan assay.
Assay [15] addresses Serine/threonine-protein kinase PAK 1 (Homo sapiens, UniProt Q13153). As to the kind of experiment: Binding affinity to human PAK1 (S149 to H545 residues) expressed in bacterial expression system by KINOMEscan assay.
Assay [16] addresses Platelet-derived growth factor receptor beta (Homo sapiens, UniProt P09619). As to the kind of experiment: Inhibition of human PDGFRB (V582 to Y1009 residues) expressed in bacterial expression system assessed as residual activity at 5 uM by KINOMEscan assay relative to control.
Assay [17] deals with Serine/threonine-protein kinase pim-2 (Homo sapiens, UniProt Q9P1W9). Briefly: Binding affinity to human PIM2 (M1 to E291 residues) expressed in bacterial expression system by KINOMEscan assay.
The target of assay [18] is Cyclin-dependent kinase 16 (Homo sapiens, UniProt Q00536). Briefly: Binding affinity to human PCTK1 (G160 to A474 residues) expressed in mammalian expression system by KINOMEscan assay.
Assay [19] concerns SW-620. As to the kind of experiment: Antiproliferative activity against human SW620 cells after 48 hrs by BrdU/DAPI staining based immunofluorescence assay. The assay is classed as functional, cell-based. The essentials:
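Cells seeded at 20,000 per well after reaching 80% confluence; exposed 48 h to 0, 25, 50, 75 μM, then 10 μM BrdU for 2 h. Paraformaldehyde fixation, 2 M HCl 30 min, 10% goat serum block, anti-BrdU primary overnight at 4 °C, secondary 120 min at room temperature, DAPI 300 nM. Fluorescence microscopy; percent BrdU-positive nuclei, mean ± SD of three independent experiments.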

T1 sequence (P12931 2-536 limits assumed): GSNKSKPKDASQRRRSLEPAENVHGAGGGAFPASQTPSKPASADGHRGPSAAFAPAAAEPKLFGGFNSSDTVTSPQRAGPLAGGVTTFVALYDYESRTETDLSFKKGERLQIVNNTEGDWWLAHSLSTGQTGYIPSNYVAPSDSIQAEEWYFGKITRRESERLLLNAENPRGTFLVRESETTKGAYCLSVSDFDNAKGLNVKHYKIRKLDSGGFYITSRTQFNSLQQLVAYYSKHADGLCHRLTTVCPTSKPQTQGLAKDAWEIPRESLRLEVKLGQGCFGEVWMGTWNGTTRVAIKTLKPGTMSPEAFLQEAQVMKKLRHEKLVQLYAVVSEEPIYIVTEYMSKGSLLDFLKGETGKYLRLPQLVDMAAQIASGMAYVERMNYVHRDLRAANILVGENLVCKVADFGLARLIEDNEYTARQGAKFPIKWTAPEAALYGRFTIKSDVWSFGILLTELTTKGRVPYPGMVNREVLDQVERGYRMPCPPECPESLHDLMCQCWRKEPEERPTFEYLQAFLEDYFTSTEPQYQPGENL
Sequence of Atypical kinase COQ8A, mitochondrial (Q8NI60 whole entry, the tested form may be a part): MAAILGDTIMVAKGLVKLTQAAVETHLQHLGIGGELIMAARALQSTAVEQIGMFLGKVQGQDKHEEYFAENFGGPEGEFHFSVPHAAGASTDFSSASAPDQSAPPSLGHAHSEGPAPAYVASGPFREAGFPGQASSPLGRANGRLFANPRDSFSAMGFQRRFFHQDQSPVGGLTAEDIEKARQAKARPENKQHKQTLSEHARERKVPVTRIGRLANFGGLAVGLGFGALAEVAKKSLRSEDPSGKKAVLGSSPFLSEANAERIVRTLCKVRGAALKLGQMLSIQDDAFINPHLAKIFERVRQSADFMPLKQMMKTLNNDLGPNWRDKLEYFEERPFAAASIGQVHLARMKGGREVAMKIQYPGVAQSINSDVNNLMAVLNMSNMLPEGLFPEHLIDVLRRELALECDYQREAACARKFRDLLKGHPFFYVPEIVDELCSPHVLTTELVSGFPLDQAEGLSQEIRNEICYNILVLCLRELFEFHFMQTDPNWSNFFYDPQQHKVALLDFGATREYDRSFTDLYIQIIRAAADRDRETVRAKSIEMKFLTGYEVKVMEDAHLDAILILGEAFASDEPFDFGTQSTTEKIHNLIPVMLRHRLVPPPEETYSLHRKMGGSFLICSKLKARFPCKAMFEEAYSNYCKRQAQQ
Sequence of Serine/threonine-protein kinase PAK 1 (Q13153 whole entry, the tested form may be a part): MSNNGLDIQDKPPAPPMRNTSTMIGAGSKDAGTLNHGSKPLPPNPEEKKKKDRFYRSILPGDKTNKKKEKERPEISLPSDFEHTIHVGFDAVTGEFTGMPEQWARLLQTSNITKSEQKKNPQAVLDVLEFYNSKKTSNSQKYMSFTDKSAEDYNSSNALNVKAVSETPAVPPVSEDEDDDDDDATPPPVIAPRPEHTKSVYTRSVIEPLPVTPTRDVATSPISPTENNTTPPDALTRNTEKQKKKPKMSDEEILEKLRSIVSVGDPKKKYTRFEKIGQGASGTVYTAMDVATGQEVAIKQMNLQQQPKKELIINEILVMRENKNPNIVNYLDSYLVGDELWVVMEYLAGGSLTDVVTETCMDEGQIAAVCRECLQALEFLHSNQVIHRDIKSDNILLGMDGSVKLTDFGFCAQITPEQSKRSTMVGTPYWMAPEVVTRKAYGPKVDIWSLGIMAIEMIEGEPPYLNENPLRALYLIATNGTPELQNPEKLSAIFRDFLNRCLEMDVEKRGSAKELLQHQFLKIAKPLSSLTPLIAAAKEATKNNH
Sequence of Mast/stem cell growth factor receptor Kit (Homo sapiens), P10721 [V559D,T670I] (P10721 whole entry V559D/T670I, the tested form may be a part): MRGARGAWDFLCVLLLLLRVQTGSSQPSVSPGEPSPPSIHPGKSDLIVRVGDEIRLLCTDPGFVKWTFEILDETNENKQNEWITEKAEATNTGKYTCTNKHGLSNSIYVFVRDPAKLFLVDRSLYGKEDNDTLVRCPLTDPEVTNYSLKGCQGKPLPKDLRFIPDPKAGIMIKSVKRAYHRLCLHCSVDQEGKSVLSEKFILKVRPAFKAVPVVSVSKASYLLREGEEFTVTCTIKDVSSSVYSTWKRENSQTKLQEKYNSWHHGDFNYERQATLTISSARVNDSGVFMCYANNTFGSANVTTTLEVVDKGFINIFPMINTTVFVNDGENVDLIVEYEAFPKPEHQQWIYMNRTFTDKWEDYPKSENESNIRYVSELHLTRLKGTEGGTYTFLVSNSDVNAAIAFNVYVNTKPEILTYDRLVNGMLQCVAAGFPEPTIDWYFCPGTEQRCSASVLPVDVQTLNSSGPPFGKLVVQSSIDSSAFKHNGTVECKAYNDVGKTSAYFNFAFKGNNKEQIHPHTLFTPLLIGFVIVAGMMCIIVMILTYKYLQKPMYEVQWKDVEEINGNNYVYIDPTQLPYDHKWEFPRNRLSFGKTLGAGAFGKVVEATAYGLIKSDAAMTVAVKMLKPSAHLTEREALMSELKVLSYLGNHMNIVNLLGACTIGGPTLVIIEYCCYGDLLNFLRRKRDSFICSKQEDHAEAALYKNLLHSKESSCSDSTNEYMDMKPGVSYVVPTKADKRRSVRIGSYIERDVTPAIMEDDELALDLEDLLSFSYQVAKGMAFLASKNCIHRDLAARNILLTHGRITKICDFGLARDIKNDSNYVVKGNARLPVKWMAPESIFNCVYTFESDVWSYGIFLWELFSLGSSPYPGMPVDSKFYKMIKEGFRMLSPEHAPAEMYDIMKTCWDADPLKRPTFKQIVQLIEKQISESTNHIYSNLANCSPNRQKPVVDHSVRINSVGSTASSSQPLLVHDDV
Sequence of Tyrosine-protein kinase ABL1 (P00519 whole entry, the tested form may be a part): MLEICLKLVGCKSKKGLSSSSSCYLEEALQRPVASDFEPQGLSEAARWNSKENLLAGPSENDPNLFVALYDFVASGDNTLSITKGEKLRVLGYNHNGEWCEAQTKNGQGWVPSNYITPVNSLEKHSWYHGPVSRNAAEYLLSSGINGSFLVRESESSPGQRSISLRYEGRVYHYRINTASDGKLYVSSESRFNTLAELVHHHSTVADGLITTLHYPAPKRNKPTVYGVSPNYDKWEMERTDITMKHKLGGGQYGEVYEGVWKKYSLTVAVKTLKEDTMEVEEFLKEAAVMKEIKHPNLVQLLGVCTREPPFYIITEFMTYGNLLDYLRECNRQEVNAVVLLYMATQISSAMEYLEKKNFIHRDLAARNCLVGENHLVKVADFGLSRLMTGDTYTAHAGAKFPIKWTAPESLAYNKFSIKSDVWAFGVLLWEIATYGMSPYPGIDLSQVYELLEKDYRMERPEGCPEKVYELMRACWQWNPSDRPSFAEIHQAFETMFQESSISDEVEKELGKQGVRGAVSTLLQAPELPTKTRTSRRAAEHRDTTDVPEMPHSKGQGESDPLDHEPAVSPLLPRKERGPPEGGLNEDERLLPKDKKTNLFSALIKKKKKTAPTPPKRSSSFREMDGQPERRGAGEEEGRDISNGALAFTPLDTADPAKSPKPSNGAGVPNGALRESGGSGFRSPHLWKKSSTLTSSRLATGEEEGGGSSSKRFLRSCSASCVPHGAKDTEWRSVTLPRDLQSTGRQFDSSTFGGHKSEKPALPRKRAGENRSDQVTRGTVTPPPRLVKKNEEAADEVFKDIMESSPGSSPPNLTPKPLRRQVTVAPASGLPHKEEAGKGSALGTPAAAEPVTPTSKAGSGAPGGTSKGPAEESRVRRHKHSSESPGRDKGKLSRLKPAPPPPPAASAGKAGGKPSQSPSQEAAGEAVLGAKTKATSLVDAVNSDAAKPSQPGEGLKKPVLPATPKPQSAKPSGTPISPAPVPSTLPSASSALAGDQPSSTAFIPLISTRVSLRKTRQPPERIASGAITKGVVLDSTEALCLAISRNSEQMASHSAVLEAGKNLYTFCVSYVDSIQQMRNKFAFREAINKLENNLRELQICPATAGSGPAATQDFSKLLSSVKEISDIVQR
Sequence of Platelet-derived growth factor receptor beta (P09619 whole entry, the tested form may be a part): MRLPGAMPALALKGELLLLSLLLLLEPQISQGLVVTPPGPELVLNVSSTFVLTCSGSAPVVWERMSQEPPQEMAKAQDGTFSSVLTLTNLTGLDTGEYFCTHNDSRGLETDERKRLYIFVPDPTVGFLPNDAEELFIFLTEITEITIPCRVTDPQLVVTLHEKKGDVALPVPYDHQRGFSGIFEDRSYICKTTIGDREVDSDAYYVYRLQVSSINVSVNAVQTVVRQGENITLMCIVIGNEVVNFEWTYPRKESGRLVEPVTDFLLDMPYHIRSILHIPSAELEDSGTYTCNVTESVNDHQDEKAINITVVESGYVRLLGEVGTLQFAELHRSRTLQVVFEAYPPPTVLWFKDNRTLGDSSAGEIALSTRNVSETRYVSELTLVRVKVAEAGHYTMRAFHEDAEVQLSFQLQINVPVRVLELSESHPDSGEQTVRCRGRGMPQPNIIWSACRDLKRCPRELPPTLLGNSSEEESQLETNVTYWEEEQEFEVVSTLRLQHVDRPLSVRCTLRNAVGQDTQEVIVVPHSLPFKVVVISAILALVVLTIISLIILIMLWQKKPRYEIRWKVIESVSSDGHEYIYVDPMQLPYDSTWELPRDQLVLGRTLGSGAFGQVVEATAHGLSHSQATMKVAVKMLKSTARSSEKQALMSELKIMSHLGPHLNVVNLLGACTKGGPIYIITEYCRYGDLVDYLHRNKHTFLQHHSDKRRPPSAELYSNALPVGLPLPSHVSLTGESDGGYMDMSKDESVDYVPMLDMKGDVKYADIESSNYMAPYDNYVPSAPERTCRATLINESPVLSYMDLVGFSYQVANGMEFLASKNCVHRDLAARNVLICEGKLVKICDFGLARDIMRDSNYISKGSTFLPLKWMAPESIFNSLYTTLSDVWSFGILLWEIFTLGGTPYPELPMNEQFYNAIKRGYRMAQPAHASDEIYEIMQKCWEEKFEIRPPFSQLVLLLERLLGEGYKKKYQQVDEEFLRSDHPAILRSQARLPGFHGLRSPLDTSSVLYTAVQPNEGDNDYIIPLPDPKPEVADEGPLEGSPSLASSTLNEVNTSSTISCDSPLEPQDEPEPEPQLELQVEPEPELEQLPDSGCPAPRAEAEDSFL

With `CC(C)CN(C(=O)c1cccnc1)c1c2ccccc2c(=O)n2c1[nH]c1ccccc12`, the Activity in the assay on HT-29 [1] is 2.7%; in assay [3], 93%; in assay [4], 100%; with HT-29 [5], 49.8%; in assay [8], 100%; in assay [12], 98%. Further, the Activity in assay [16] is 100%; with SW-620 [19], “Dose-dependent effect”. In addition, the Kd in assay [2], in assay [7], in assay [9], in assay [10], in assay [11] and in [13] was at least 5 µM each time. Further, the dissociation constant (Kd) in assay [14], in assay [15], in assay [17] and in assay [18] was at least 5 µM in each case. Besides, the inhibition result in the assay with SW-620 [6] was “Active”.

As a reminder, the Kd is the constant that tells how readily two partners part at equilibrium. The low end stands for higher affinity, the high end for lower affinity.
